Source: PubChem
TNF necrop inh – inhibitors of TNF-alpha induced necroptosis in Jurkat FADD-/- cells; AID 463075; Jurkat FADD-/- TNF necroptosis rescue, ATP luminescence, 24 h; 0 = TNF only, 100 = no-TNF cells; actives 0.068% (n = 220,000); activation (protection from cell death), % at 10 µM;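 active means activation, meaning protection from cell death, of at least 50% relative to plate controls; inactive means activation below 50%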;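 further: necroptosis triggered by 40 ng/mL TNF-alpha added together with compound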
Autophagy HCS – autophagy modulation, high-content screen; actives 0.98% (n = 190,000); AID 463193; MEF GFP-LC3 puncta imaging; test concentration mostly 10 µM; calls only at 10 µM (by protocol);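 active means percentage of spot-positive cells more than 3 SD above its plate mean, without a fluorescence outlier flag or 80% toxicity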;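 further: spot-positive cell cutoff set from DMSO-treated cells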
Dynein cargo inh – dynein cargo transport inhibition. 3617.4 mouse cells, GR-EGFP nuclear translocation imaging; test concentration mostly 20 µM; stimulated with dexamethasone, 1 µM; stronger effect = lower value. z-score, hits read low. actives 0.47% (n = 220,000);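 active means plate z-score of nuclear minus cytoplasmic receptor signal below a set negative limit, without overly bright fluorescence or cell loss, cut at about -3.5 in these data, passing the limit was not always enough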;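 further: z-score of nuclear minus cytoplasmic ring GR-EGFP intensity difference per well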
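Also added – dexamethasone, 1.0 µM final · Buffer or medium – tet-free, stripped-serum medium · Schedule – induction 48 h, compound 1 h, agonist 30 min · Detection – formaldehyde fixation, Hoechst nuclear stain, 10x automated fluorescence imaging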
MDM2 E3 inh – Mdm2 E3 ligase (human) inhibition; cell-based MDM2 ubiquitination luciferase reporter, 2 h; 0 = plate control, 100 = twice control, blank-subtracted; signal enhancement, % at 5 µM; actives 0.11% (n = 210,000); Q00987;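 active means signal enhancement of 30% or more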;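 further: luminescence tracks abundance of the self-degrading MDM2-luciferase fusion protein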
Target sequence (Q00987 whole entry, looked up, the tested form may be a part): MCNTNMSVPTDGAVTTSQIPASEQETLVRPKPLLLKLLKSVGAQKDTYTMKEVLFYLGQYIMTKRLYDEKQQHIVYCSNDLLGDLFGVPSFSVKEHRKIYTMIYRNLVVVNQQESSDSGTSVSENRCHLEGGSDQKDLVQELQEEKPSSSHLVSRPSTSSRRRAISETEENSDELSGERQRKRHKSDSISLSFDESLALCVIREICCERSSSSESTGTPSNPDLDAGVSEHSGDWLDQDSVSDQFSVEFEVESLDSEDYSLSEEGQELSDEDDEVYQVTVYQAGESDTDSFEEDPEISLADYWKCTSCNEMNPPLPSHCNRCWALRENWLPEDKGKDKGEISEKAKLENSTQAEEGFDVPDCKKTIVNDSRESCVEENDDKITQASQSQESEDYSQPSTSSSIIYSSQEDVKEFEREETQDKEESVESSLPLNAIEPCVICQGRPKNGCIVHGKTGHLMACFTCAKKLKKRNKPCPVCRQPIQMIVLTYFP
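Assay system: stable mammalian line carrying autodegrading MDM2–luciferase fusion reporter; amount: 2000 cells seeded into each well; buffer or medium: DMEM; benchmarks: plate control and blank wells; signal: luciferase luminescence; timing: 2 h compound exposure at 37 °C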
zVAD death inh – blocks zVAD induced death of L929 cells | viability rescue, % at 10 µM | actives 0.38% (n = 220,000) | L929 zVAD necroptosis rescue, ATP luminescence, 24 h; with zVAD 60 µM;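 active means activation, scaled between plate controls, above about 75%, limit read from the data; inactive means activation under that limit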;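 further: 0% = zVAD with DMSO and 100% = DMSO alone without zVAD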
* marks the source's active call; other numbers are inactive results. Most compounds without a hit are left out; they make up all but 1.8% or so of the library.

For O=C(Cc1csc(Nc2nc(=S)[nH]c3ccccc23)n1)N1CCN(c2cccc(C(F)(F)F)c2)CC1 the results were TNF necrop inh 1.6, Autophagy HCS active, Dynein cargo inh 1.71, MDM2 E3 inh -13.5 and zVAD death inh -1.8.
`CCSc1nnc([C@H](Cc2ccccc2)NC(=O)OC(C)(C)C)o1` gave TNF necrop inh 0.1, Autophagy HCS inactive, Dynein cargo inh 0.21, MDM2 E3 inh -12.1 and zVAD death inh 0.1.
For COc1ccccc1CNC(=O)c1cc2c(=O)[nH]c3ccccc3c2n1C the results were TNF necrop inh 1.0, Autophagy HCS inactive, Dynein cargo inh -0.78, MDM2 E3 inh -9.5 and zVAD death inh 31.5.
Screening Cc1ccc(NS(=O)(=O)c2ccc(Br)s2)cc1S(=O)(=O)N1CCOCC1 returned TNF necrop inh 1.1, Autophagy HCS inactive, Dynein cargo inh -0.39, MDM2 E3 inh 9.6 and zVAD death inh 0.8.
`CCOC(=O)C1(Cc2ccc(OC)cc2)CCN(C(=O)CN2CCCCC2=O)CC1` gave TNF necrop inh -0.5, Autophagy HCS inactive, Dynein cargo inh -1.06, MDM2 E3 inh -6.8 and zVAD death inh 0.3.
For O=C(Nc1ccc(Cl)cc1C(=O)N1CCCC1)c1cccc([N+](=O)[O-])c1 the results were TNF necrop inh -0.6, Autophagy HCS inactive, Dynein cargo inh -0.467, MDM2 E3 inh 0.9 and zVAD death inh -0.2.
For C=CCSc1nc2sc(C)c(C)c2c(=O)n1N the results were TNF necrop inh 0.5, Autophagy HCS inactive, Dynein cargo inh 0.597, MDM2 E3 inh -3.3 and zVAD death inh 0.3.
`CC(=O)N1CCN(c2ccc(NC(=O)C(C)Oc3ccc(Cl)cc3Cl)cc2)CC1` (stereo unspecified) gave TNF necrop inh -2.6, Autophagy HCS inactive, Dynein cargo inh 0.207, MDM2 E3 inh -10.7 and zVAD death inh 3.4.
Screening O=C(Nc1ccccc1)c1nn(-c2ccccc2)c(=O)cc1C(F)(F)F returned TNF necrop inh -3.3, Autophagy HCS active, Dynein cargo inh -0.317, MDM2 E3 inh 6.8 and zVAD death inh -0.2.
Cc1ccc(C2=C(c3ccc([N+](=O)[O-])cc3)C(=O)OC2)cc1C was read as TNF necrop inh -1.1, Autophagy HCS active, Dynein cargo inh -1.45, MDM2 E3 inh 1.4 and zVAD death inh -0.7.
For Nc1c(Cl)ncnc1NCC(O)CO (stereo unspecified) the results were TNF necrop inh 0.9, Dynein cargo inh 0.193, MDM2 E3 inh 0.1 and zVAD death inh 0.2.
CC(C)CC(=O)NC(=S)Nc1ccc(S(=O)(=O)Nc2nccs2)cc1 was read as TNF necrop inh 0.4, Autophagy HCS active, Dynein cargo inh -0.25, MDM2 E3 inh -6.1 and zVAD death inh 0.1.
COc1cccc(/C=C/C(=O)Nc2ccc3c(c2)OCCO3)c1OC was read as TNF necrop inh -1.4, Autophagy HCS active, Dynein cargo inh 0.0349, MDM2 E3 inh -46.8 and zVAD death inh 1.3.
For CNC(=O)C1CC(=O)N(CCc2ccc(OC)c(OC)c2)C(=Nc2ccc(F)cc2)S1 (stereo unspecified) the results were TNF necrop inh 0.2, Autophagy HCS inactive, Dynein cargo inh -0.554 and zVAD death inh -0.1.
Nc1c(C(=O)NCc2ccccc2)c2nc3ccccc3nc2n1CCCN1CCOCC1 was read as TNF necrop inh -0.1, Autophagy HCS active, Dynein cargo inh -0.53 and MDM2 E3 inh -17.1.
COc1ccc(OC)c(NC(=O)c2sc3nc(Cc4ccccc4)cc(C(F)(F)F)c3c2N)c1 was read as TNF necrop inh -0.8, Autophagy HCS active, Dynein cargo inh 2.04, MDM2 E3 inh -3.1 and zVAD death inh 0.5.
CCCCNC(=O)c1ccccc1NC(=O)CCC was read as TNF necrop inh -0.1, Autophagy HCS inactive, Dynein cargo inh 1.29, MDM2 E3 inh -5.1 and zVAD death inh 0.0.
`COc1ccc(NC(=S)NC(NC(=O)c2ccc(Cl)cc2Cl)C(Cl)(Cl)Cl)c([N+](=O)[O-])c1` (stereo unspecified) gave TNF necrop inh -3.9, Autophagy HCS active, Dynein cargo inh -0.598, MDM2 E3 inh -17.2 and zVAD death inh 1.1.
For Cc1cc(-c2ccccc2)c2c3c(c(-c4ccccc4)n2n1)c(=O)n(C)c(=O)n3C the results were TNF necrop inh -9.0, Autophagy HCS active, Dynein cargo inh 0.324, MDM2 E3 inh -6.8 and zVAD death inh -0.3.
For CCN(CC)c1ccc(/C=C2/C(=O)c3ccc(C(=O)O)cc3C2=O)cc1 the results were TNF necrop inh 0.7, Autophagy HCS inactive, Dynein cargo inh 0.558, MDM2 E3 inh 63.3* and zVAD death inh 0.2.
CC12CCC(C(=O)N3CCCc4ccccc43)(OC1=O)C2(C)C (stereo unspecified) was read as TNF necrop inh -0.4, Autophagy HCS inactive, Dynein cargo inh 0.653, MDM2 E3 inh -7.1 and zVAD death inh 0.2.
`CN(C)CCCN(C(=O)COc1ccccc1)c1nc2ccc(F)cc2s1` gave TNF necrop inh 3.1, Autophagy HCS inactive, Dynein cargo inh -1.3, MDM2 E3 inh -8.7 and zVAD death inh 2.5.
Screening C/C(=C\c1ccccc1)C(=O)Nc1nccs1 returned TNF necrop inh 4.8, Autophagy HCS inactive, Dynein cargo inh -0.386, MDM2 E3 inh -19.7 and zVAD death inh 10.3.
CCOC(=O)c1c(NC(=O)CC2Nc3ccccc3NC2=O)sc(C)c1C (stereo unspecified) was read as TNF necrop inh 1.7, Autophagy HCS active, Dynein cargo inh -0.263, MDM2 E3 inh -1.2 and zVAD death inh 1.5.
For Nc1cccc(Oc2ccc3c(c2)C(=O)N(CC2CCCO2)C3=O)c1 (stereo unspecified) the results were TNF necrop inh 0.7, Dynein cargo inh 1.21, MDM2 E3 inh -22.5 and zVAD death inh -0.9.
O=C(Nc1nc2ccccc2s1)c1cc2c(s1)-c1ccccc1OC2 was read as TNF necrop inh 3.4, Autophagy HCS active, Dynein cargo inh inactive, MDM2 E3 inh -8.3 and zVAD death inh 1.5.
`Cc1cc(NC(=O)CSc2nnc(C3COc4ccccc4O3)o2)no1` (stereo unspecified) gave TNF necrop inh -0.9, Autophagy HCS active, Dynein cargo inh -0.0363, MDM2 E3 inh -11.7 and zVAD death inh 0.0.
O=C(NCc1ccccc1)c1noc2c1CCCCC2 was read as TNF necrop inh 6.6, Autophagy HCS active, Dynein cargo inh -0.0381, MDM2 E3 inh -5.0 and zVAD death inh 1.0.
For COc1ccc(C2=NOC(CNC(=S)N3CCOCC3)C2)cc1 (stereo unspecified) the results were TNF necrop inh 2.1, Dynein cargo inh 0.559, MDM2 E3 inh 2.5 and zVAD death inh 0.0.
For Cc1nc2oc3ccccc3c(=O)c2c(=O)n1Cc1ccccc1 the results were TNF necrop inh 60.1*, Autophagy HCS inactive, Dynein cargo inh 0.099, MDM2 E3 inh 2.2 and zVAD death inh 2.9.
